Experimental data: ChEMBL document CHEMBL3102721, “Napyradiomycin derivatives, produced by a marine-derived actinomycete, illustrate cytotoxicity by induction of apoptosis” (J Nat Prod, 2014)
The source made the active and inactive calls. The calls are words filed in the database; no cut-off is given here.

Legend:
HCT-116 [1] = test: Antiproliferative activity against human HCT116 cells assessed as cell viability after 72 hrs by MTS assay; format: functional, cell-based; details: HCT-116, 72 h
Outline: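 HCT-116 cells plated, left overnight at 37 °C in 5% CO2/air, then given compound from 10 mg/mL DMSO stock at 100 μM top concentration with serial dilution. After 72 h, MTS/PMS added for 3 h and formazan read at 490 nm. IC50 with 95% CI calculated from viability. Etoposide positive control, DMSO negative control.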

HCT-116 [2] = test: Induction of apoptosis in human HCT116 cells after 24 hrs by Yo-Pro-1/PI staining-based FACS flow cytometric analysis; format: functional, cell-based
Outline: (§1)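 HCT116 cells were grown in McCoy's medium with 10% FBS at 37 °C, 5% CO2, to 50% confluence, then treated for 24 h. They were trypsinized, washed in cold PBS and brought to ~1×10^6 cells/mL. Staining was 30 min on ice with 0.1 μM Yo-Pro-1 (apoptotic) and 3 μg/mL PI (necrotic), final concentrations. Flow cytometry used 488 nm excitation. Gates were set with DMSO and 10 μM camptothecin (24 h) controls, excluding debris.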

HCT-116 [3] = test: Induction of apoptosis in human HCT116 cells at 4 uM after 24 hrs by Yo-Pro-1/PI staining-based FACS flow cytometric analysis; format: functional, cell-based; outline: as §1
HCT-116 [4] = test: Induction of cell death in human HCT116 cells at 32 uM after 24 hrs by Yo-Pro-1/PI staining-based FACS flow cytometric analysis; format: functional; outline: as §1
HCT-116 [5] = test: Induction of apoptosis in human HCT116 cells at 1 to 16 uM after 24 hrs by Yo-Pro-1/PI staining-based FACS flow cytometric analysis; format: functional, cell-based; outline: as §1
HCT-116 [6] = test: Induction of cell death in human HCT116 cells at 1 to 16 uM after 24 hrs by Yo-Pro-1/PI staining-based FACS flow cytometric analysis; format: functional; outline: as §1

| SMILES | IC50 (HCT-116 [1]) [µM] | further results |
| --- | --- | --- |
| Cc1c(O)cc2c(c1O)C(=O)C1=C[C@@H](Cl)C(C)(C)O[C@@]1(C[C@H]1C(C)(C)[C@@H](Cl)CC[C@]1(C)O)C2=O | > 100 |  |
| CC(C)=CCC/C(C)=C/C[C@@]12OC(C)(C)[C@H](Br)C[C@]1(Cl)C(=O)c1c(cc(O)c(C)c1O)C2=O | 6 |  |
| Cc1c(O)cc2c(c1O)C(=O)[C@@]1(Cl)C[C@@H](Br)C(C)(C)O[C@@]1(C[C@H]1C(C)(C)[C@H]3CC[C@]1(C)O3)C2=O | > 100 |  |
| C=C1CC[C@H](Cl)C(C)(C)[C@@H]1C[C@@]12OC(C)(C)[C@H](Cl)C[C@]1(Cl)C(=O)c1c(cc(O)c(C)c1O)C2=O | 3 | Activity (HCT-116 [2]): Dose-dependent effect; Activity (HCT-116 [3]): Active |
| C=C1CC[C@H](Br)C(C)(C)[C@@H]1C[C@@]12OC(C)(C)[C@H](Cl)C[C@]1(Cl)C(=O)c1c(O)cc(O)cc1C2=O | 3 |  |
| CC1=C(O)C2=C(C(=O)[C@]3(C[C@H]4C(C)(C)[C@@H](Cl)CC[C@]4(C)O)OC(C)(C)[C@H](Cl)C[C@]3(Cl)C2=O)C(=[N+]=[N-])C1=O | < 1 |  |
| Cc1c(O)cc2c(c1O)C(=O)[C@@]1(Cl)C[C@@H](Cl)C(C)(C)O[C@@]1(C[C@H]1C(C)(C)[C@H]3CC[C@]1(C)O3)C2=O | 17 | Activity (HCT-116 [2]): Dose-dependent effect; Activity (HCT-116 [3]): Active |
| COc1cc([C@@H]2c3cc4c(cc3[C@@H](O[C@@H]3O[C@@H]5CO[C@@H](C)O[C@H]5[C@H](O)[C@H]3O)[C@H]3COC(=O)[C@H]23)OCO4)cc(OC)c1O [ETOPOSIDE] | 1 |  |
| C=C1CC[C@H](Cl)C(C)(C)[C@@H]1C[C@@]12OC(C)(C)[C@H](Cl)C[C@]1(Cl)C(=O)C1=C(C2=O)C(=[N+]=[N-])C(=O)C(C)=C1O | < 1 | Activity (HCT-116 [2]): Dose-dependent effect; Activity (HCT-116 [4]): Active |
| Cc1c(O)cc2c(c1O)C(=O)C1C[C@@H](Cl)C(C)(C)O[C@@]1(C[C@H]1C(C)(C)[C@@H](Cl)CC[C@]1(C)O)C2=O (stereo partly drawn) | > 100 |  |
| C=C1CC[C@H](Cl)C(C)(C)[C@@H]1C[C@@]12OC(C)(C)[C@H](Cl)C[C@]1(Cl)C(=O)c1c(O)cc(O)cc1C2=O | 2 |  |
| Cc1c(O)cc2c(c1O)C(=O)[C@H]1C[C@@H](Br)C(C)(C)O[C@@]1(C[C@H]1C(C)(C)[C@@H](Br)CC[C@]1(C)O)C2=O | 49 |  |
| Cc1c(O)cc2c(c1O)C(=O)[C@@]1(Cl)C[C@@H](Cl)C(C)(C)O[C@@]1(C[C@H]1C(C)(C)[C@@H](Cl)CC[C@]1(C)O)C2=O | 15 | Activity (HCT-116 [2]): Dose-dependent effect; Activity (HCT-116 [5]): Active; Activity (HCT-116 [6]): Active |
| CC1(C)O[C@@]2(C[C@H]3C(C)(C)[C@@H](Cl)CC[C@]3(C)O)C(=O)c3cc(O)cc(O)c3C(=O)[C@@]2(Cl)C[C@H]1Cl | 10 |  |
